The values that follow come from the EternaBench riboswitch data.

For this series, the system named is MS2 coat protein. Briefly: apparent Kd, MS2 coat protein; higher = weaker binding; RNA-MaP array; FMN 200 µM where present. Summed up: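 Stalled E. coli RNA polymerase transcribed each design on Illumina sequencing-chip clusters. The clusters were titrated with SNAP-549-labelled MS2 coat protein, starting at 0.7 or 1.5 nM and doubling up to 3 µM, first without ligand and then with constant ligand, in 100 mM Tris-HCl pH 7.5, 80 mM KCl, 4 mM MgCl2, BSA, DTT, yeast tRNA and Tween-20. Green signal was normalised to red-channel RNA signal and to the control-cluster median Fmax. The apparent Kd is the median of filtered binding-curve fits made for each cluster.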

The mark [1] stands for this setting: designed as: OFF switch for flavin mononucleotide, no ligand.
Setting [2] is: ligand present: flavin mononucleotide, designed as: OFF switch for flavin mononucleotide.
[3] abbreviates: designed as: ON switch for flavin mononucleotide, no ligand.
Setting [4] is: ligand present: flavin mononucleotide, designed as: ON switch for flavin mononucleotide.

The apparent Kd is a dissociation constant that holds for the conditions of the assay.

As for “UUUGUUUUGCAAGGAUAUGUUUAAUUUUAGUUUCCUUACACAUGAGGAUCACCCAUGUUAUACUUACAGAAGGUGCGUAAUUUU”, the “apparent Kd” value reads like this: under setting [1], 126 nM; under setting [2], 94 nM.
Take “GACAUGAGGAUCACCCAUGUCCCUCCAGAAGGCUGGCGCGCGAAACCUAUCUCGGUUCCGCGCACAGAGGAUAUGGGCGGUUGG”: the “apparent Kd” value under setting [3] is 181 nM and the “apparent Kd” value under setting [4] turned out to be 29.8 nM.
In the case of “CAGCGAAAGCUGAAUCUGUAGAGAGAGGAUAUACGUCAUAAGAUGCAUACAUGAGGAUCACCCAUGUAGAAGGCUCUCUACAGU”, the “apparent Kd” value reads like this: under setting [1], 5.68 nM; under setting [2], 6.7 nM.
Take “GUGGUCAGACAUGAGGAUCACCCAUGUGGAAUAAAUAAGGAAAAGGAUAUGGAAUAUAGGAUAUACCAGAAGGUUUGGUUGGUG”: the “apparent Kd” value runs as follows: under setting [3], 105 nM; under setting [4], 127 nM.
As for “UUGGACGUCGUAGGAUAUGUAGGAUAUUCCUACAUGAGGAUCACCCAUGUUGACAUCGAAGAAGGACAGAAGGACGAUGUCCAU”, the “apparent Kd” value under setting [3] was found to be 88 nM and the “apparent Kd” value under setting [4] stood at 5.29 nM.
In the case of “UAAACACCCUCAUGUGCCUGAGGACAUGAGGAUCACCCAUGUAAGGAUAUAGCCAUUAAAUCUAACUAGAAGGUACAGGACAUC”, the “apparent Kd” value is 242 nM under setting [1] and 169 nM under setting [2].
As for “UUGUUAUAUGUAGGAUAUGCAUAUUAUUAUUAUGCAGAAGGACAUGAGGAUCACCCAUGUGUAUUGUUAUUAUAUAUUAUAUAU”, the “apparent Kd” value worked out at 22.3 nM under setting [1] and 29.5 nM under setting [2].
Regarding “AGCAUGGUAGGAUAUACGGAGCAUUAGGGUUUGUUAUGUGGACAUGAGGAUCACCCAUGUAGAAGGGCCGUGCA”, the “apparent Kd” value runs as follows: under setting [1], 38.6 nM; under setting [2], 60 nM.
For the sequence “GCGUAUAUAUGAUUUAUUUAACAGUCAGAAGGUGAGAAGACGACAUGAGGAUCACCCAUGUUAUUCAAGGAUAUGAUAAUGCGC”, the “apparent Kd” value stood at 24.9 nM under setting [3] and 11.4 nM under setting [4].
“CGUAACUACAUAGGAUAUUGAUACAUGAGGAUCACCCAUGUUUUUGGGAUUAGUUUAAUAUUAAGCAAGAAGGAUGAAGUUACG”: the “apparent Kd” value by setting is: under setting [3], 45.4 nM; under setting [4], 31.1 nM.
Take “GACAUGGUCCAGAAGGGCUAUUUAUUUAAUUAUUAUUUAGAACAGCAUAGCAGGAUAUGGCUAACAUGAGGAUCACCCAUGUUC”: the “apparent Kd” value stood at 21.5 nM under setting [3] and 12.6 nM under setting [4].
Take “UCGGCGCGAGGAUAUACGUUUGCGCGUUUUCGUUUGCGCGUACAUGAGGAUCACCCAUGUAGAAGGCGCGCGGC”: the “apparent Kd” value under setting [1] was 13.1 nM and the “apparent Kd” value under setting [2] amounted to 13.4 nM.
For the sequence “UAAUUAAGUGUGAGGAUAUGCUGGUCCUUGGAUCAGCAGAAGGCACAUGAGGAUCACCCAUGUAAUUUAUUUAU”, the “apparent Kd” value is 85.1 nM under setting [1] and 328 nM under setting [2].
For “AUGGAUACCACAGGAUAUAGCUAGCAUAGCUAGCUAGAAGGGUGGUCCAUCCUAUGUAAAUACAUGAGGAUCACCCAUGUGUCC”, the “apparent Kd” value reads like this: under setting [3], 403 nM; under setting [4], 207 nM.
For the sequence “ACAGUAUAUGUAGGAUAUCAUUGGCUAGGUAGGUGAGAAGGGCAUAGUACAUGAGGAUCACCCAUGUGUUGGUCCUCGCAGAAA”, the “apparent Kd” value by setting is: under setting [1], 634 nM; under setting [2], 380 nM.
Consider “UUCCUCGUUGUGAGGAUAUCGUAUUCUUUUUGUUACGAGAAGGCACAUGAGGAUCACCCAUGUUUCUUGAUGUU”, for which the “apparent Kd” value came to 19.5 nM under setting [1] and 68.8 nM under setting [2].
With “GGUACUCAAAGAGUACCAAUACGAACAUGAGGAUCACCCAUGUAGGAUAUGCUACUCAAAGAGUAGCAGAAGGACAUGUGCCUU”, the “apparent Kd” value runs as follows: under setting [1], 31.4 nM; under setting [2], 252 nM.
The like results for “CCCACACUUGUGAGGAUAUGGAUAGCUGCUGCUGAUUAGAAGGCACAUGAGGAUCACCCAUGUCACCCUCAUGG” were, in that order, 278 nM and 255 nM.
Consider “GCCCUCCCUGAGGAUAUUAUCUGGUUCGAUUGAUAAGAAGGCAGUACAUGAGGAUCACCCAUGUGGUUCGUUUG”, for which the “apparent Kd” value runs as follows: under setting [1], 108 nM; under setting [2], 285 nM.
Regarding “UCUACAUAAAUUCAUCAAUACAGUAAGGAUAUGAGAUACAUGAGGAUCACCCAUGUGCAUGUGAAUUAGAAGGUACAAUUAACU”, the “apparent Kd” value was 14.4 nM under setting [1] and 12 nM under setting [2].
In the case of “UAUGGUUAAGUCAGGAUAUGCUCGUAGAAGUCUAUGCAGAAGGGACAUGAGGAUCACCCAUGUAUGGUCGUGUU”, the “apparent Kd” value runs as follows: under setting [1], 94.3 nM; under setting [2], 177 nM.
“GUCAGCUCGUGAGGAUAUACAACACUGCUUCGGCGGUGUAUUAAGAUCACAUGAGGAUCACCCAUGUAGAAGGCACGAGCUGAU”: the “apparent Kd” value reads like this: under setting [1], 13.1 nM; under setting [2], 249 nM.
Consider “UGGUACAUGGGAGGAUAUGGGUUGAUAACAUGAGGAUCACCCAUGUUAAAUAUGGCGAGAGCCAACUAGAAGGCCCAUGUACCU”, for which the “apparent Kd” value runs as follows: under setting [3], 594 nM; under setting [4], 38.8 nM.
Regarding “AAAACAUGAGGAUCACCCAUGUAAAGAUCGGUUGAUGAAAGUGAGGAUAUACAAAAUUUUAUGGAGUAGAAGGCACUGGGUACA”, the “apparent Kd” value came to 44.6 nM under setting [3] and 40.9 nM under setting [4].
As for “CUUUUGUGAGGAUAUUAGUAGUAUAUAAAUAAAAUUACUACUGAGAAGGCACAUGAGGAUCACCCAUGUUCCUC”, the “apparent Kd” value under setting [1] amounted to 32.7 nM and the “apparent Kd” value under setting [2] was determined as 124 nM.
With “UUGCCUCAGAACAUGAGGAUCACCCAUGUGCUGUGGGCAACAUAGGAUAUGAUGGUAUUAUACCGUCAGAAGGAUGAUGGUACU”, the “apparent Kd” value is, setting by setting: under setting [3], 5.34 nM; under setting [4], 5.06 nM.
For “UCAGGCUUCGAGAAGGACAUGAGGAUCACCCAUGUUAAUUUGAAGCAGCCGUGAGGCUGCAUCAUGUAGGAUAUCGGAGUCUGC”, the “apparent Kd” value is, setting by setting: under setting [1], 6.17 nM; under setting [2], 10.2 nM.
Turning to “UGAGCCUCGUGAGGAUAUACAUGAGGAUCACCCAUGUAAAUGGAAGAACGGAGGAAACUCCGAAUGUAGAAGGCACGAGGCUCA”, the “apparent Kd” value under setting [1] is 145 nM and the “apparent Kd” value under setting [2] came out at 773 nM.
As to “GGCUGGCAGCUAGGAUAUGGGCGAUCACAUGAGGAUCACCCAUGUCAACAUCAAAACAAGAUUAACCAGAAGGAGCCGCGGGUU”, the “apparent Kd” value runs as follows: under setting [3], 18.4 nM; under setting [4], 76.7 nM.
For “UUGGCGACGUAGAAGGGUGACAUGAGGAUCACCCAUGUGCCGAUAUUUCUCGAGAUAUGUCGGCCACAGGAUAUACGUGCCAUC”, the “apparent Kd” value reads like this: under setting [3], 59.3 nM; under setting [4], 31.9 nM.
As to “GUCAGCUCGUCAGGAUAUACAACACUGCUUCGGCAGUGUAUUAAGAUCACAUGAGGAUCACCCAUGUAGAAGGCACGAGCUGAU”, the “apparent Kd” value reads like this: under setting [1], 7.39 nM; under setting [2], 7.56 nM.
Turning to “AUUAUAUAGAAAGGAUAUUGAUUAUUAUUUUAACAUGAGGAUCACCCAUGUAGCCUUAUGUAUAACAAGAAGGUUCAUUUAUUA”, the “apparent Kd” value is, setting by setting: under setting [1], 75.9 nM; under setting [2], 89.5 nM.
For the sequence “GGGUAAUAUCGAGGAUAUGUCUAGACACAUGAGGAUCACCCAUGUAUGUGUAUAGAAGGCGAUAUUAACAGCAUGUUACAUCCC”, the “apparent Kd” value by setting is: under setting [3], 48.1 nM; under setting [4], 20.8 nM.
Regarding “AUCCGGCGUGUAGGAUAUGGAACCGAUUAGGAUCCAGAAGGACAUGAGGAUCACCCAUGUACAUGUAAACAGUCAUCACCGGAA”, the “apparent Kd” value reads like this: under setting [1], 10.9 nM; under setting [2], 65.3 nM.
In the case of “CCAUGCGGAUGAGGAUAUUCAUCCAUGAGGAUAGAAGAAGGCAUACAUGAGGAUCACCCAUGUAUACACAUGAGGAUCCCUUAC”, the “apparent Kd” value under setting [1] worked out at 128 nM and the “apparent Kd” value under setting [2] was found to be 178 nM.
For “AGAUAACACCAGAAGGACAUGAGGAUCACCCAUGUAGGAUAUGGGCAUCACUCGAGAAAGAAACGACCAAAAGGACACGUGGUC”, the “apparent Kd” value by setting is: under setting [3], 177 nM; under setting [4], 13.4 nM.
Take “GCGUCAGAAUUAAUUGUGACAUACAGAAGGCAAAAGUUAUGUUCAGACAUGAGGAUCACCCAUGUUGAGGAUAUGUAGAGAAUC”: the “apparent Kd” value under setting [1] amounted to 8.27 nM and the “apparent Kd” value under setting [2] is 7.1 nM.
For “AUACCACGAGGAUAUCGACUAUACCACAUGAGGAUCACCCAUGUUAUCCAUGUUUCGUUUCGAGAAGGCGUGGGUU”, the “apparent Kd” value under setting [1] came out at 39.1 nM and the “apparent Kd” value under setting [2] was 33.9 nM.
As for “AAGCGAGGGACAGGAUAUGCAGCGAAACUCGCCGCAGAAGGGUCGACAUGAGGAUCACCCAUGUCCUUACGCUCCAAGUAGUGG”, the “apparent Kd” value was found to be 232 nM under setting [3] and 299 nM under setting [4].
As to “GCGAAUCAGUGAGGAUAUACAUAAAUUAUAACAGUAGAAGGCACAUACCUCAAGACAUGAGGAUCACCCAUGUGACAUAUCGCU”, the “apparent Kd” value reads like this: under setting [1], 258 nM; under setting [2], 488 nM.
Consider “CCAUGGAAUGUAGGAUAUGUCUGACAAAGUCAGACAGAAGGACAUGAGGAUCACCCAUGUAGGAAACAACCACAUAAACCAUGG”, for which the “apparent Kd” value is 6.83 nM under setting [1] and 7.08 nM under setting [2].
Take “GACCGCGAGGAAGGAUAUGGAGCCUUAAAGGCUCCAGAAGGUCCAUAAAGGACAUGAGGAUCACCCAUGUGGUGAGAAGCGGUC”: the “apparent Kd” value under setting [3] worked out at 1720 nM and the “apparent Kd” value under setting [4] was 201 nM.
For the sequence “GUCAGUGUGGUAGGAUAUCGAAACGGUCAGUUACGAGAAGGGCUACAUGAGGAUCACCCAUGUAUCCAAGAUCGGCUUACAGCA”, the “apparent Kd” value is 5.87 nM under setting [1] and 5.92 nM under setting [2].
Consider “UAUUAACACGAAGGAUAUGGUUACAUGAGGAUCACCCAUGUAUGUAUAUUGAUCUAGAUUUUUGACCAGAAGGUCGUGAGUAAA”, for which the “apparent Kd” value is, setting by setting: under setting [1], 23.9 nM; under setting [2], 38.2 nM.
As for “GUAGAGUAAGGAUAUGCUGAAUAGGAUAGAAUGGUUAGAAAGCAGAAGGUACAUGAGGAUCACCCAUGUAAUGU”, the “apparent Kd” value was found to be 23.2 nM under setting [1] and 21.2 nM under setting [2].
For “AAGAAGUGAGGAUAUCCUGCUCGUCACUUGCGUGAUGAGUAGGAGAAGGCACAUGAGGAUCACCCAUGUAAAGA”, the “apparent Kd” value was 37.4 nM under setting [1] and 41.6 nM under setting [2].
Turning to “AAAAAACAUGAGGAUCACCCAUGUCAGGAUAUCGAAAAAAAAAAAAAAAAAAAAAAAACGAGAAGGGACAAAAA”, the “apparent Kd” value under setting [1] was determined as 99.3 nM and the “apparent Kd” value under setting [2] is 104 nM.
In the case of “UGCAUGCUAGGAUAUACGGGACAUUAGGGUUUGUCGUGUGGACAUGAGGAUCACCCAUGUAGAAGGAGCGUGCU”, the “apparent Kd” value reads like this: under setting [1], 49.5 nM; under setting [2], 207 nM.
